Results: ChEMBL document CHEMBL1137650, “An OXA-66/OXA-51-like carbapenemase and possibly an efflux pump are associated with resistance to imipenem in Acinetobacter baumannii” (2007)
In brackets after ≈: the same amount, converted by molar mass.

Legend:
Format in all cases: functional
Acinetobacter baumannii [1] = experiment: Antibacterial activity against imipenem-resistant Acinetobacter baumannii abh11 by broth dilution method
Method in brief: (§1)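 Clinical isolates were collected at three Taiwan hospitals (1993–2003) and grown in tryptic soy broth at 37°C for 18 h. MIC by broth dilution following CLSI recommendations.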

Acinetobacter baumannii [2] = experiment: Antibacterial activity against imipenem-intermediate Acinetobacter baumannii ab1297 by broth dilution method
Method in brief: (§2)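 Clinical A. baumannii isolates collected at three Taiwanese hospitals, routinely grown in tryptic soy broth at 37°C for 18 h. MICs (μg ml⁻¹) were determined by broth dilution following CLSI recommendations, or by Etest strips following the manufacturer's instructions.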

Acinetobacter baumannii [3] = experiment: Antibacterial activity against imipenem-resistant Acinetobacter baumannii abh17 by broth dilution method; method in brief: as §1
Acinetobacter baumannii [4] = experiment: Antibacterial activity against imipenem-susceptible Acinetobacter baumannii ab1254 by broth dilution method; method in brief: as §1
Acinetobacter baumannii [5] = experiment: Antibacterial activity against imipenem-susceptible Acinetobacter baumannii ab20 by broth dilution method; method in brief: as §1
Acinetobacter baumannii [6] = experiment: Antibacterial activity against imipenem-resistant Acinetobacter baumannii abh20 by broth dilution method; method in brief: as §1
Acinetobacter baumannii [7] = experiment: Antibacterial activity against imipenem-resistant Acinetobacter baumannii ab1265 by broth dilution method; method in brief: as §1
Acinetobacter baumannii [8] = experiment: Antibacterial activity against imipenem-resistant Acinetobacter baumannii abh9 by broth dilution method; method in brief: as §1
Acinetobacter baumannii [9] = experiment: Antibacterial activity against imipenem-resistant Acinetobacter baumannii abh36 by broth dilution method; method in brief: as §1
Acinetobacter baumannii [10] = experiment: Antibacterial activity against imipenem-resistant Acinetobacter baumannii abh37 by broth dilution method; method in brief: as §1
Acinetobacter baumannii [11] = experiment: Antibacterial activity against imipenem-resistant Acinetobacter baumannii abh18 by broth dilution method; method in brief: as §1
Acinetobacter baumannii [12] = experiment: Antibacterial activity against imipenem-resistant Acinetobacter baumannii abh13 by broth dilution method; method in brief: as §1
Acinetobacter baumannii [13] = experiment: Antibacterial activity against imipenem-susceptible Acinetobacter baumannii ab3 by broth dilution method; method in brief: as §1
Acinetobacter baumannii [14] = experiment: Antibacterial activity against imipenem-susceptible Acinetobacter baumannii ab12 by broth dilution method; method in brief: as §1
Acinetobacter baumannii [15] = experiment: Antibacterial activity against imipenem-resistant Acinetobacter baumannii abh26 by broth dilution method; method in brief: as §1
Acinetobacter baumannii [16] = experiment: Antibacterial activity against imipenem-resistant Acinetobacter baumannii abh39 by broth dilution method; method in brief: as §1
Acinetobacter baumannii [17] = experiment: Antibacterial activity against imipenem-susceptible Acinetobacter baumannii ab8 by broth dilution method; method in brief: as §1
Acinetobacter baumannii [18] = experiment: Antibacterial activity against imipenem-susceptible Acinetobacter baumannii ab1316 by broth dilution method; method in brief: as §2
Acinetobacter baumannii [19] = experiment: Antibacterial activity against imipenem-resistant Acinetobacter baumannii abh14 by broth dilution method; method in brief: as §1
Acinetobacter baumannii [20] = experiment: Antibacterial activity against imipenem-resistant Acinetobacter baumannii ab1266 by broth dilution method; method in brief: as §1
Acinetobacter baumannii [21] = experiment: Antibacterial activity against imipenem-susceptible Acinetobacter baumannii ab1308 by broth dilution method; method in brief: as §2
Acinetobacter baumannii [22] = experiment: Antibacterial activity against imipenem-susceptible Acinetobacter baumannii ab4 by broth dilution method; method in brief: as §1
Acinetobacter baumannii [23] = experiment: Antibacterial activity against imipenem-resistant Acinetobacter baumannii abh29 by broth dilution method; method in brief: as §1

SMILES	MIC (Acinetobacter baumannii [1]) [µg/mL]	MIC (Acinetobacter baumannii [2]) [µg/mL]	MIC (Acinetobacter baumannii [3]) [µg/mL]	MIC (Acinetobacter baumannii [4]) [µg/mL]	MIC (Acinetobacter baumannii [5]) [µg/mL]	MIC (Acinetobacter baumannii [6]) [µg/mL]	MIC (Acinetobacter baumannii [7]) [µg/mL]	MIC (Acinetobacter baumannii [8]) [µg/mL]	MIC (Acinetobacter baumannii [9]) [µg/mL]	MIC (Acinetobacter baumannii [10]) [µg/mL]	MIC (Acinetobacter baumannii [11]) [µg/mL]	MIC (Acinetobacter baumannii [12]) [µg/mL]	MIC (Acinetobacter baumannii [13]) [µg/mL]	MIC (Acinetobacter baumannii [14]) [µg/mL]	MIC (Acinetobacter baumannii [15]) [µg/mL]	MIC (Acinetobacter baumannii [16]) [µg/mL]	MIC (Acinetobacter baumannii [17]) [µg/mL]	MIC (Acinetobacter baumannii [18]) [µg/mL]	MIC (Acinetobacter baumannii [19]) [µg/mL]	MIC (Acinetobacter baumannii [23]) [µg/mL]	other results
NCC[C@H](O)C(=O)N[C@@H]1C[C@H](N)[C@@H](O[C@H]2O[C@H](CN)[C@@H](O)[C@H](O)[C@H]2O)[C@H](O)[C@H]1O[C@H]1O[C@H](CO)[C@@H](O)[C@H](N)[C@H]1O [AMIKACIN]	> 256	> 256	> 256	> 256	128 (≈ 219 µM)	> 256	> 256	> 256	> 256	> 256	> 256	> 256	3 (≈ 5.12 µM)	> 256	> 256	> 256	12 (≈ 20.5 µM)	> 256	> 256	> 256	MIC (Acinetobacter baumannii [20]): > 256 µg/mL; MIC (Acinetobacter baumannii [21]): > 256 µg/mL; MIC (Acinetobacter baumannii [22]): 8 µg/mL (≈ 13.7 µM)
CCN1CCN(C(=O)N[C@@H](C(=O)N[C@@H]2C(=O)N3[C@@H]2SC(C)(C)[C@@H]3C(=O)O)c2ccccc2)C(=O)C1=O [PIPERACILLIN]	> 256	> 256	> 256	> 256	> 256	> 256	> 256	> 256	> 256	> 256	> 256	> 256	> 256	> 256	> 256	> 256	> 256	> 256	> 256	> 256	MIC (Acinetobacter baumannii [20]): > 256 µg/mL; MIC (Acinetobacter baumannii [21]): > 256 µg/mL; MIC (Acinetobacter baumannii [22]): > 256 µg/mL
CO/N=C(\C(=O)N[C@@H]1C(=O)N2C(C(=O)[O-])=C(C[N+]3(C)CCCC3)CS[C@H]12)c1csc(N)n1 [CEFEPIME]						256 (≈ 533 µM)			256 (≈ 533 µM)		256 (≈ 533 µM)		6 (≈ 12.5 µM)		256 (≈ 533 µM)	256 (≈ 533 µM)			256 (≈ 533 µM)	96 (≈ 200 µM)	
